Bioassay records from PubChem BioAssay.
RGS4-Gao reg: modulators of RGS4 binding to Galphao, primary screen, biochemical, multiplexed bead flow cytometry. binding response (% of control), % at 10 µM. 220,000 compounds, 0.33% hits. actives lie on both sides. Guanine nucleotide-binding protein G(o) subunit alpha (Homo sapiens), P09471; in the data active = binding response below about 49% or above about 150%; inactive = in between;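 also: fluorescent Galphao activated with aluminum fluoride binding bead-coupled RGS4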
Target sequence (P09471 whole entry, looked up): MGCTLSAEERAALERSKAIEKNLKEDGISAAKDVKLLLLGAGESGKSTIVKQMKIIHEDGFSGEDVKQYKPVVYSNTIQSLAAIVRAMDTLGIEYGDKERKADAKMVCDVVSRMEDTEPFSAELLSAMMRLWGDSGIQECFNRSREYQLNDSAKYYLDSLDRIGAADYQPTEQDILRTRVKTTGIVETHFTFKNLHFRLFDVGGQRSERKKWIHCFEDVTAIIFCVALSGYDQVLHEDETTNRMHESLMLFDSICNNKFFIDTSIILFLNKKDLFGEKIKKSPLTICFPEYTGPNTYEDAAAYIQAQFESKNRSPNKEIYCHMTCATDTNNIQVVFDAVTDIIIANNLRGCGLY
RGS8-Gao: RGS8-Galphao binding modulators, primary screen, biochemical, multiplexed bead flow cytometry. Guanine nucleotide-binding protein G(o) subunit alpha (Homo sapiens), P09471. actives lie on both sides. response (percent of control binding), % at 10 µM. 220,000 compounds, 0.34% hits. AID 1423, 2008; in the data active = response below about 60% or above about 140%; inactive = in between;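 also: Galphao activated as the GDP aluminium fluoride complex binding bead-coupled RGS8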
ABCB1 block: ABCB1 efflux pump inhibitors, primary screen, cell-based, multiplex, flow cytometry, ABCG2 counter-screen | inhibition, % at 6.6 µM | CCRF-Adr cells, JC-1 efflux | ATP-dependent translocase ABCB1 (Homo sapiens), P08183 | 190,000 compounds, 0.067% hits; in the data active = inhibition above about 40%;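 also: higher value means more JC-1 retained so stronger ABCB1 efflux block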
RGS16-Gao: modulators of RGS16 binding to Galphao, primary screen, biochemical, human proteins, multiplexed bead flow cytometry; binding response (% of control), % at 10 µM; bead-based flow cytometry RGS16-Galphao binding, fluorescence; actives lie on both sides; Regulator of G-protein signaling 16 (Homo sapiens) + Guanine nucleotide-binding protein …; 220,000 compounds, 0.38% hits; AID 1441, 2008; call rule not given here;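 also: Galphao activated by GDP with aluminum fluoride before binding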
Target sequence (O15492 whole entry, looked up): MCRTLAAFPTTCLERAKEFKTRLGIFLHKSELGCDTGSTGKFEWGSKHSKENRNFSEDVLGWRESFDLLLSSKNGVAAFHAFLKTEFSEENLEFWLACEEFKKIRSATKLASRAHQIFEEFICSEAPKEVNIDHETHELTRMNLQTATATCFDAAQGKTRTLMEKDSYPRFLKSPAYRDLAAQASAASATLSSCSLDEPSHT
Target sequence (P09471 whole entry, looked up): as the sequence (P09471 whole entry, looked up) above
RGS7-Gao reg: RGS7-Galphao binding modulators, primary screen, biochemical, multiplexed bead flow cytometry; Guanine nucleotide-binding protein G(o) subunit alpha (Homo sapiens), P09471; actives lie on both sides; binding response (% of control), % at 10 µM; 220,000 compounds, 0.35% hits; in the data active = binding response below about 49% or above about 150%; inconclusive = no clear call, values can overlap the other calls; inactive = in between;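 also: fluorescent Galphao held in activated GDP-AlF4 state binding bead-coupled RGS7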
ABCG2 inh: ABCG2 efflux pump inhibitors, primary screen, multiplex with ABCB1, IgMXP3 cells, flow cytometry; JC-1 efflux; inhibition, % at 6.6 µM; 190,000 compounds, 0.1% hits;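 active = inhibition above 80%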
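Test system: ABCG2 IgMXP3 and barcoded ABCB1 CCRF-Adr cell mix; Schedule: cells with compound and JC-1, 10 min at 25 °C, rotating, no wash; Technique: flow cytometry of retained JC-1 fluorescence; Measure: % inhibition of efflux relative to nicardipine and DMSO; Controls: nicardipine high and DMSO low controls.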
A number is an active result; – = inactive; ? = inconclusive; · = no result shown; + = active, no number; [ ] = another dose, or the depositor's remark. A selection: hits, their analogues and other compounds. The true share with any hit is near 0.9%.

SMILES	RGS4-Gao reg	RGS8-Gao	ABCB1 block	RGS16-Gao	RGS7-Gao reg	ABCG2 inh
CCCN1C(=O)/C(=C\C=C2/Sc3ccccc3N2CC)SC1=S	–	–	–	–	–	–
OC(c1ccccc1)(c1ccccc1)C1CCN(C(=S)NCCc2ccccc2)CC1	–	–	–	–	–	–
Cc1nc2cc(-c3cccc(F)c3)nn2c(C)c1CCC(=O)N1CCN(c2ccccn2)CC1	–	–	·	–	?	·
CSc1nc(S(=O)(=O)c2ccccc2)c(Cl)s1	–	–	–	–	?	–
CCOC(=O)c1[nH]c2ccc(OC)cc2c1NC(=O)CN1CCSCC1	–	–	–	–	–	–
O=c1c2c(ncn2C2CCCC2)n(Cc2ccccc2)c(=O)n1CCOc1ccccc1	–	–	–	–	–	–
O=C(CCC1CCCN(C(=O)CCN2CCCCC2=O)C1)NCc1ccccc1F (configuration not stated)	–	–	–	–	–	–
O=C(Nc1ccc([N+](=O)[O-])cc1)Nc1ccc(OC(F)F)c(Cl)c1	–	–	–	–	–	86
CC1=CC(=O)C(C(C)=Nc2ccccc2Cl)C(=O)O1 (configuration not stated)	–	–	·	–	?	·
Cc1nc2ccccc2n1CC(O)Cn1c(C(F)(F)F)nc2ccccc21 (configuration not stated)	-28	7.0	–	-16	-8.4	–
CCSc1nnc(NC(=O)CSc2nc(CC)nc3c2c(=O)n(C)c(=O)n3C)s1	–	–	–	–	–	–
N#Cc1ccccc1Sc1ccccc1N	20	12	–	0.4	14	–
O=C(CCCSc1nc2ccccc2s1)Nc1nccs1	–	–	–	–	–	–
COc1ccc(Cl)cc1C(=O)NNC(=S)NC(=O)c1cc(-c2ccc(Cl)cc2)nc2ccccc12	11	37	–	19	21	–
CCC(Oc1ccccc1)C(=O)O/N=C(\N)c1ccc(OC)c(OC)c1 (configuration not stated)	–	–	–	–	–	–
CCOCCCNc1nc2c(C)cccn2c(=O)c1/C=C1\SC(=S)N(C(C)CC)C1=O (configuration not stated)	–	–	·	–	?	·
O=C(NCc1ccco1)/C(=C/c1cccnc1)NC(=O)c1ccco1	21	12	–	1.6	14	–
CC(=O)/C=C(\C)N=Nc1c(O)[nH]c2ccccc12	–	–	·	–	?	·
Cc1ccc(C)c(OCCn2c(=O)c3c(ncn3C3CCCC3)n(Cc3ccccc3)c2=O)c1	–	–	–	–	–	84
CNC(=S)N1N=C(c2ccc(C)cc2)CC1c1ccc(N(C)C)cc1 (configuration not stated)	–	–	–	–	–	–
O=C(Nc1nc(-c2ccccc2)cs1)c1cccc([N+](=O)[O-])c1	21	12	–	1.7	13	–
O=C(Nc1ccccc1NC(=O)c1ccco1)c1ccco1	-45	6.2	–	-27	-19	–
Cc1cc(-c2ccc(Br)s2)nc(-n2cccc2)n1	–	–	–	–	?	–
CN(C)c1ccc(/C=N/NC(N)=S)cc1[N+](=O)[O-]	–	–	–	–	–	–
CN(C)CCNC(=S)Nc1cccc(Cl)c1	22	12	–	0.9	14	–
SMILES	RGS4-Gao reg	RGS8-Gao	ABCB1 block	RGS16-Gao	RGS7-Gao reg	ABCG2 inh
CC(C)(C)c1ccc(OCCCC(=O)Nc2ccc(S(N)(=O)=O)cc2)cc1	–	–	–	–	–	–
Fc1ccccc1/C=N/NC(=S)Nc1ccc(Cl)cc1Cl	–	–	–	–	–	–
Cc1ccc2nc(C)c3c(c2c1)N(c1ccc(F)cc1)CC3	–	–	·	–	?	·
Cc1ccc(-c2nc3cccnc3s2)cc1NS(C)(=O)=O	-22	2.3	–	-19	-31	–
CCNC(=O)NC(=O)COC(=O)CCCSc1nc2ccccc2s1	–	–	–	–	–	–
Cc1cc(/C=C(\C#N)C(=O)O)c(C)n1CCC(C)C	–	–	·	–	?	·
CN(C)NC(=S)Nc1cccc(Cl)c1	–	–	·	–	?	·
Nc1[nH]nc2c1NN(c1ccc(Cl)cc1Cl)N2	–	–	–	–	–	–
COC(=O)c1cc2n(n1)CCN(Cc1ccc(C)cc1)C2=O	–	–	–	–	–	–
Cc1c(O)ccc2c3c(c(=O)oc12)CCCC3	–	–	–	–	–	–
CC(C(=O)O/N=C(\N)c1cccnc1)c1ccc([N+](=O)[O-])cc1 (configuration not stated)	–	–	–	–	–	–
Cc1ccc(NC(=O)C2CC(=O)N(Cc3ccccc3)C2)cc1S(=O)(=O)N1CCCCCC1 (configuration not stated)	–	–	–	–	–	–
O=C(Nc1ccc(OC(F)F)c(Cl)c1)Nc1ccc2c(c1)OCO2	–	–	–	–	–	–
CSc1ccccc1C(=O)N1CCN(c2ncccn2)CC1	–	–	–	–	–	–
O=C(CSc1cccc[n+]1[O-])Nc1cccc(S(=O)(=O)NC2=NCCCCC2)c1	–	–	–	–	?	–
Cc1c(Cc2ccc3c(c2)OCO3)sc(NC(=O)c2ccc3ccccc3c2)c1C(N)=O	20	29	–	11	35	–
CC1CC2(CCCCC2)N2C(=O)C(=O)c3cccc1c32 (configuration not stated)	41	43	–	–	29	–
CCCCOC(=O)c1ccc(O)cc1	–	–	–	–	–	–
COC(=O)c1ccccc1COn1c(=O)c(C)[n+]([O-])c2ccccc21	–	–	–	–	–	–
CCOc1ccc(OCC)c(NC(=O)CN2CCN(c3cccc(C)c3C)CC2)c1	–	–	–	–	–	95
Cc1ccc(C)c2[nH]c(=O)c(CN(Cc3ccco3)C(=S)NCC3CCCO3)cc12 (configuration not stated)	–	–	–	–	–	–
CCOC(=O)C(C(=O)OCC)c1cc(Br)c2noc3c2c1C(=O)c1ccccc1-3	–	–	156	–	–	+
C/C(=N\NC(=O)COc1ccc(C#N)cc1)c1ccc(N2CCOCC2)cc1	–	–	–	–	–	–
CCOc1cc(S(=O)(=O)n2ccnc2)ccc1Cl	–	–	–	–	–	–
CCCC(=O)Nc1ccc2nc(SCC(=O)Nc3nccs3)sc2c1	21	12	–	15	15	–
